Laboratory results published in ChEMBL document CHEMBL1221214, “Cytosporone B is an agonist for nuclear orphan receptor Nur77” (Nat Chem Biol, 2008).
In brackets after ≈: the same amount, converted by molar mass. Activity calls are given as the source filed them. The rule behind the calls is not given here.

Columns and labels:
[1] = target: Nuclear receptor subfamily 4immunitygroup A member 1 (Homo sapiens, UniProt P22736, Y453A); assay: Binding affinity to Nur77 Y453A mutant expressed in human BGC823 cells; format: cell-based, BGC-823
[2] = target: T1, Nuclear receptor subfamily 4immunitygroup A member 1 (Homo sapiens, UniProt P22736); assay: Binding affinity to nuclear orphan receptor Nur77 assessed as conformational change in receptor by CD spectroscopic
[3] = test system: BGC-823; assay: Induction of mitochondria translocation of Nur77 from nucleus in human BGC823 cells transfected with GFP-Nur77 pretreated with 1 ng/ml leptomycin B at 5 ug/ml after 12 hrs using […] by confocal microscope; format: functional, cell-based
[4] = target: T1, Nuclear receptor subfamily 4immunitygroup A member 1; assay: Binding affinity to GST-tagged nuclear orphan receptor Nur77 at 25 degC by fluorescence quenching analysis
Summary of the method: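 GST-Nur77 intrinsic fluorescence (emission maximum 336 nm) monitored while increasing Csn-B amounts were added; inner-filter contribution estimated with GST alone and subtracted to give corrected quenching curves.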

[5] = test system: Mycobacterium tuberculosis; assay: Antimicrobial activity against Mycobacterium tuberculosis; format: functional, organism-based
[6] = test system: Staphylococcus aureus; assay: Antimicrobial activity against Staphylococcus aureus; format: functional, organism-based
[7] = test system: Saccharomyces cerevisiae; assay: Antimicrobial activity against Saccharomyces cerevisiae; format: functional, organism-based

T1 sequence (P22736 whole entry): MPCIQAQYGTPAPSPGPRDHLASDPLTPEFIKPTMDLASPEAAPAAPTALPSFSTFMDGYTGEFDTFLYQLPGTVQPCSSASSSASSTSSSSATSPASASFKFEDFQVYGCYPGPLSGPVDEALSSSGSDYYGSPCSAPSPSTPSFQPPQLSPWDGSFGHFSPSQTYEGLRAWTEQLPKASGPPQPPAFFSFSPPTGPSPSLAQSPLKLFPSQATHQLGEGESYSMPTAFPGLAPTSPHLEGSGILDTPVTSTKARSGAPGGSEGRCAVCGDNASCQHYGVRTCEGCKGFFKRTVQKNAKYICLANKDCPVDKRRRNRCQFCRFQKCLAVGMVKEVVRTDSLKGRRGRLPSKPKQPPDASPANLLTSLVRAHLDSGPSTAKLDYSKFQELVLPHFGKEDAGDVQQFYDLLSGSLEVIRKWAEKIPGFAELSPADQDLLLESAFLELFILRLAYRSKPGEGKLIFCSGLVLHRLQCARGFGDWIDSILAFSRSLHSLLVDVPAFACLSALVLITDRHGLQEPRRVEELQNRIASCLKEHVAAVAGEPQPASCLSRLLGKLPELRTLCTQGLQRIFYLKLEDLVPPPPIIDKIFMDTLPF
Sequence of Nuclear receptor subfamily 4immunitygroup A member 1 (Homo sapiens, UniProt P22736, Y453A) (P22736 whole entry Y453A): as the sequence (P22736 whole entry) above, with Y453A counted along it

CC1=C(/C=C/C(C)=C\C=C\C(C)=C\C(=O)O)C(C)(C)CCC1 [ALITRETINOIN]
Kd [1]: 0.81 µM

CCCCCCCC1OC(=O)Cc2cc(O)cc(O)c21 (configuration not stated) [CYTOSPORONE C]
Activity [2]: inactive | Activity [3]: inactive | Activity [4]: inactive | IC50 [5]: 62.5 µg/mL (≈ 225 µM) | IC50 [6]: 50 µg/mL (≈ 180 µM) | IC50 [7]: 12.5 µg/mL (≈ 44.9 µM)
